From ChEMBL document CHEMBL1154770, “Betulinic acid derivatives as human immunodeficiency virus type 2 (HIV-2) inhibitors” (J Med Chem, 2009)
Activity calls are given as the source filed them. No cut-off for these calls is given here.

Key:
[1] = Cytotoxicity against human TZM-b1 cells after 2 days; format: cell-based; details: read-out: TC50
[2] = Antiviral activity against HIV2 KR X3 infected in human TZM-b1 cells assessed as reduction in luciferase activity after 2 days by luciferase reporter gene assay; format: functional, cell-based, Human immunodeficiency virus type 2 (isolate KR); details: Human immunodeficiency virus 2, X3, TZM-b1, 48 h
Procedure, shortened: (§1)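 Single-round infection of TZM-bl cells with 200 TCID50 of virus in the presence of graded compound concentrations. After 2 days, the medium was removed and Bright Glo reagent was added to read luciferase luminescence (RLU). IC50 is the concentration giving 50% reduction of luciferase activity relative to virus control wells.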

[3] = test system: Human immunodeficiency virus 1; test: Antiviral activity against HIV1 NL4-3 infected in human TZM-b1 cells assessed as reduction in luciferase activity after 2 days by luciferase reporter gene assay; format: functional, cell-based; details: Human immunodeficiency virus 1, NL4-3, TZM-b1, 48 h; procedure, shortened: as §1
[4] = test system: HIV-1 NL4-3 (human immunodeficiency virus 1); test: Antiviral activity against HIV1 NL4-3 infected in human TZM-b1 cells after 2 days by luciferase reporter gene assay; details: Human immunodeficiency virus 1, NL4-3, TZM-b1, 48 h
[5] = Selectivity index, ratio of TC50 for human TZM-b1 cells to IC50 for HIV2 KR X3 infected in human TZM-b1 cells; format: toxicity, cell-based; details: TZM-b1 cells infected with HIV2 KR X3, read-out: Selectivity Index
Procedure, shortened: (§2)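 TC50 from 2-day CytoTox-Glo viability assay of compound-treated TZM-bl cells, divided by IC50 from single-round TZM-bl infection (200 TCID50 HIV-1 NL4-3 or HIV-2 KR.X3, 2-day luciferase read, 50% RLU reduction versus virus control).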

[6] = Selectivity index, ratio of TC50 for human TZM-b1 cells to IC50 for HIV1 NL4-3 infected in human TZM-b1 cells; format: toxicity, cell-based; details: TZM-b1 cells infected with HIV1 NL4-3, read-out: Selectivity Index; procedure, shortened: as §2
[7] = Ratio of IC50 for HIV2 KR X3 infected in human TZM-b1 cells to IC50 for HIV1 NL4-3 infected in human TZM-b1 cells; format: functional
Procedure, shortened: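 IC50s from single-round TZM-bl infection with 200 TCID50 HIV-1 NL4-3 or HIV-2 KR.X3, graded compound concentrations, 2-day luciferase (Bright Glo) read-out; IC50 = 50% RLU reduction versus virus control; ratio of HIV-2 to HIV-1 IC50.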

TZM-b1 [8] = test: Antiviral activity against HIV2 KR X3 infected in human TZM-b1 cells after 2 days by luciferase reporter gene assay; format: functional, cell-based; details: Human immunodeficiency virus type 2 (isolate KR); procedure, shortened: as §1
TZM-b1 [9] = test: Antiviral activity against HIV2 KR X3 harboring V3 loop of HIV1 YU-2 infected in human TZM-b1 cells after 2 days by luciferase reporter gene assay; format: functional, cell-based; details: Human immunodeficiency virus type 2 (isolate KR); procedure, shortened: as §1
TZM-b1 [10] = test: Inhibition of HIV1 YU-2 gp120 V3 loop assessed as inhibition of HIV2 KR X3 replication in human TZM-b1 cells; format: cell-based; details: Human immunodeficiency virus type 1 (isolate YU2)
Procedure, shortened: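 Single-round infection of TZM-bl cells with 200 TCID50 of HIV-2 KR.X3 chimera carrying the HIV-1 YU2 V3 loop (KR.X3-YU2/V3), in presence of graded compound concentrations. After 2 days medium removed, Bright Glo added, luciferase luminescence read; IC50 = concentration halving RLU versus virus-control wells.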

| Structure (SMILES) | CC50 at 48 h [1] [nM] | IC50 [2] [nM] | IC50 [3] [nM] | selectivity ratio [5] | other results |
| --- | --- | --- | --- | --- | --- |
| C=C(C)[C@@H]1CC[C@]2(C(=O)NCCCCCC(=O)NCC(=O)NCC(=O)O)CC[C@]3(C)[C@H](CC[C@@H]4[C@@]5(C)CC[C@H](O)C(C)(C)[C@@H]5CC[C@]43C)[C@@H]12 | > 58000 | 1700 | > 58000 | – | – |
| C=C(C)[C@@H]1CC[C@]2(C(=O)NCCCCCCNC(C)=O)CC[C@]3(C)[C@H](CC[C@@H]4[C@@]5(C)CC[C@H](O)C(C)(C)[C@@H]5CC[C@]43C)[C@@H]12 | 48100 | – | 27 | < 2 | IC50 [4]: 27 nM |
| C=C(C)[C@@H]1CC[C@]2(C(=O)NCCCCCCCC(=O)O)CC[C@]3(C)[C@H](CC[C@@H]4[C@@]5(C)CC[C@H](O)C(C)(C)[C@@H]5CC[C@]43C)[C@@H]12 | 34200 | – | 840 | < 2 | – |
| C=C(C)[C@@H]1CC[C@]2(C(=O)NCCCCC(=O)NCC(=O)O)CC[C@]3(C)[C@H](CC[C@@H]4[C@@]5(C)CC[C@H](O)C(C)(C)[C@@H]5CC[C@]43C)[C@@H]12 | > 65000 | 2600 | – | – | selectivity ratio [6]: < 2 |
| C=C(C)[C@@H]1CC[C@]2(C(=O)NCCCCCCC(=O)O)CC[C@]3(C)[C@H](CC[C@@H]4[C@@]5(C)CC[C@H](O)C(C)(C)[C@@H]5CC[C@]43C)[C@@H]12 | 36200 | 4500 | 11100 | – | – |
| C=C(C)[C@@H]1CC[C@]2(C(=O)NCCCCCCCNC(C)=O)CC[C@]3(C)[C@H](CC[C@@H]4[C@@]5(C)CC[C@H](O)C(C)(C)[C@@H]5CC[C@]43C)[C@@H]12 | > 66000 | – | 38 | < 2 | IC50 [4]: 38 nM |
| C=C(C)[C@@H]1CC[C@]2(C(=O)NCCCCCCNC(=O)CC(=O)O)CC[C@]3(C)[C@H](CC[C@@H]4[C@@]5(C)CC[C@H](O)C(C)(C)[C@@H]5CC[C@]43C)[C@@H]12 | 34600 | – | 440 | < 2 | – |
| C=C(C)[C@@H]1CC[C@]2(C(=O)NCCCC(=O)NCC(=O)O)CC[C@]3(C)[C@H](CC[C@@H]4[C@@]5(C)CC[C@H](O)C(C)(C)[C@@H]5CC[C@]43C)[C@@H]12 | > 67000 | 3700 | – | – | selectivity ratio [6]: < 2 |
| C=C(C)[C@@H]1CC[C@]2(C(=O)NCCCC(=O)O)CC[C@]3(C)[C@H](CC[C@@H]4[C@@]5(C)CC[C@H](O)C(C)(C)[C@@H]5CC[C@]43C)[C@@H]12 | 31200 | 2800 | – | – | selectivity ratio [6]: < 2 |
| C=C(C)[C@@H]1CC[C@]2(C(=O)NCCCCCC(=O)N[C@@H](C)C(=O)O)CC[C@]3(C)[C@H](CC[C@@H]4[C@@]5(C)CC[C@H](O)C(C)(C)[C@@H]5CC[C@]43C)[C@@H]12 | > 63000 | 370 | 48900 | – | – |
| C=C(C)[C@@H]1CC[C@]2(C(=O)NCCCCCC(=O)O)CC[C@]3(C)[C@H](CC[C@@H]4[C@@]5(C)CC[C@H](O)C(C)(C)[C@@H]5CC[C@]43C)[C@@H]12 | > 70000 | 150 | 2000 | – | – |
| C=C(C)[C@@H]1CC[C@]2(C(=O)NCCCCCCCC(=O)NCC(=O)O)CC[C@]3(C)[C@H](CC[C@@H]4[C@@]5(C)CC[C@H](O)C(C)(C)[C@@H]5CC[C@]43C)[C@@H]12 | 15800 | 640 | 120 | – | – |
| C=C(C)[C@@H]1CC[C@]2(C(=O)NCCCCCC(=O)N[C@@H](Cc3ccc(O)cc3)C(=O)O)CC[C@]3(C)[C@H](CC[C@@H]4[C@@]5(C)CC[C@H](O)C(C)(C)[C@@H]5CC[C@]43C)[C@@H]12 | 54600 | 230 | – | – | selectivity ratio [6]: < 2 |
| C=C(C)[C@@H]1CC[C@]2(C(=O)NCCCCCCCC(=O)NC(CC(C)C)[C@H](O)CC(=O)O)CC[C@]3(C)[C@H](CC[C@@H]4[C@@]5(C)CC[C@H](O)C(C)(C)[C@@H]5CC[C@]43C)[C@@H]12 (single isomer, unassigned) | 33200 | 2900 | 42 | – | Ratio IC50 [7]: 70 |
| C=C(C)[C@@H]1CC[C@]2(C(=O)NCCCCCCCCNC(C)=O)CC[C@]3(C)[C@H](CC[C@@H]4[C@@]5(C)CC[C@H](O)C(C)(C)[C@@H]5CC[C@]43C)[C@@H]12 | > 64000 | – | 140 | < 2 | – |
| C=C(C)[C@@H]1CC[C@]2(C(=O)O)CC[C@]3(C)[C@H](CC[C@@H]4[C@@]5(C)CC[C@H](O)C(C)(C)[C@@H]5CC[C@]43C)[C@@H]12 [BETULINIC ACID] | > 80000 | – | – | < 2 | selectivity ratio [6]: < 2 |
| C=C(C)[C@@H]1CC[C@]2(C(=O)NCCCCCCC(=O)NCC(=O)O)CC[C@]3(C)[C@H](CC[C@@H]4[C@@]5(C)CC[C@H](O)C(C)(C)[C@@H]5CC[C@]43C)[C@@H]12 | > 63000 | 420 | 4100 | – | – |
| C=C(C)[C@@H]1CC[C@]2(C(=O)NCCCCCC(=O)N3CCC[C@H]3C(=O)O)CC[C@]3(C)[C@H](CC[C@@H]4[C@@]5(C)CC[C@H](O)C(C)(C)[C@@H]5CC[C@]43C)[C@@H]12 | > 60000 | 630 | 51400 | – | – |
| C=C(C)[C@@H]1CC[C@]2(C(=O)NCCCCCNC(C)=O)CC[C@]3(C)[C@H](CC[C@@H]4[C@@]5(C)CC[C@H](O)C(C)(C)[C@@H]5CC[C@]43C)[C@@H]12 | 13900 | – | – | < 2 | selectivity ratio [6]: < 2 |
| Cc1cn([C@H]2C[C@H](N=[N+]=[N-])[C@@H](CO)O2)c(=O)[nH]c1=O [ZIDOVUDINE] | – | 69 | – | – | – |
| C=C(C)[C@@H]1CC[C@]2(C(=O)NCCCCCC(=O)NCC(=O)O)CC[C@]3(C)[C@H](CC[C@@H]4[C@@]5(C)CC[C@H](O)C(C)(C)[C@@H]5CC[C@]43C)[C@@H]12 | > 64000 | 350 | 34700 | – | IC50 [4]: 350 nM; Activity (TZM-b1 [8]): Dose-dependent effect; Activity (TZM-b1 [9]): Dose-dependent effect; Activity (TZM-b1 [10]): Active |
| C=C(C)[C@@H]1CC[C@]2(C(=O)NCCCCC(=O)O)CC[C@]3(C)[C@H](CC[C@@H]4[C@@]5(C)CC[C@H](O)C(C)(C)[C@@H]5CC[C@]43C)[C@@H]12 | > 72000 | 170 | 32800 | – | – |
| C=C(C)[C@@H]1CC[C@]2(C(=O)O)CC[C@]3(C)[C@H](CC[C@@H]4[C@@]5(C)CC[C@H](OC(=O)CC(C)(C)C(=O)O)C(C)(C)[C@@H]5CC[C@]43C)[C@@H]12 [BEVIRIMAT] | > 30000 | – | 130 | < 2 | – |
